Source: ChEMBL document CHEMBL3228044, “Studies on antianaphylactic agents. 6. Synthesis of some metabolites of 6-ethyl-3-(1H-tetrazol-5-yl)chromone and their analogues” (1979)

Assays:
Rattus norvegicus [1] = assay: Antianaphylactic activity in iv dosed male Sprague-Dawley rat assessed as inhibition of egg albumin/Bordetella pertussis-induced passive cutaneous anaphylaxis reaction; assay type: functional; conditions: read-out: ID50 (the source's name)
Summary of the method: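 Sera from rats sensitized with im egg albumin plus ip sterilized B. pertussis (collected day 12) were diluted fourfold and injected intradermally into dorsal skin of 8-week rats (~280 g). At 72 h, rats received iv egg albumin 5 mg plus Evans blue 10 mg. Drug in saline or PEG 400 was given iv immediately before challenge. Dye-leakage area (mm2) was read at 30 min. ID50 by least squares on log dose, with 95% confidence limits.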

Rattus norvegicus [2] = assay: Antianaphylactic activity in po dosed male Sprague-Dawley rat assessed as inhibition of egg albumin/Bordetella pertussis-induced passive cutaneous anaphylaxis reaction; assay type: functional; conditions: read-out: ID50 (the source's name)
Summary of the method: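 Homologous rat PCA used 72-h skin sensitization with fourfold-diluted anti-egg albumin serum, raised with B. pertussis adjuvant, in 8-week rats (~280 g). Drug was suspended in 3% gum arabic and given orally 5 min before iv challenge with egg albumin 5 mg plus Evans blue 10 mg. Dye-leakage area (mm2) was measured after 30 min. ID50 by least squares on log dose vs area, with 95% confidence limits.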

Row | SMILES | ED50 (Rattus norvegicus [1]) | ED50 (Rattus norvegicus [2])
1 | CCc1ccc2occ(-c3nnnn3[C@@H]3O[C@H](C(=O)[O-])[C@@H](O)[C@H](O)[C@H]3O)c(=O)c2c1.[Na+] | > 20 mg/kg | –
2 | CCc1ccc2occ(-c3nnn[nH]3)c(=O)c2c1 | 0.25 mg/kg | 5.9 mg/kg
3 | CC(O)c1ccc2occ(-c3nnn[nH]3)c(=O)c2c1 (stereo not given) | 0.56 mg/kg | 13.4 mg/kg
4 | CC(=O)c1ccc2occ(-c3nnn[nH]3)c(=O)c2c1 | 0.24 mg/kg | 6.6 mg/kg
5 | O=c1c(-c2nnn[nH]2)coc2ccc(CCO)cc12 | 0.21 mg/kg | > 20 mg/kg
6 | O=c1c(-c2nnn[nH]2)coc2ccc(C(O)CO)cc12 (stereo not given) | 0.57 mg/kg | > 20 mg/kg
7 | CCc1ccc(O)c(C(=O)O)c1 | > 20 mg/kg | –
8 | O=C(O)Cc1ccc(O)c(C(=O)O)c1 | > 20 mg/kg | –
9 | CC(=O)OC(C)c1ccc2occ(-c3nnn[nH]3)c(=O)c2c1 (stereo not given) | – | > 20 mg/kg
10 | CCC(O)c1ccc2occ(-c3nnn[nH]3)c(=O)c2c1 (stereo not given) | 0.3 mg/kg | > 20 mg/kg
11 | CCCC(O)c1ccc2occ(-c3nnn[nH]3)c(=O)c2c1 (stereo not given) | 1.07 mg/kg | –
12 | CC(C)(O)c1ccc2occ(-c3nnn[nH]3)c(=O)c2c1 | 1.13 mg/kg | –
13 | CCC(=O)c1ccc2occ(-c3nnn[nH]3)c(=O)c2c1 | 0.29 mg/kg | –
14 | O=Cc1ccc2occ(-c3nnn[nH]3)c(=O)c2c1 | 1.1 mg/kg | > 20 mg/kg
15 | O=c1c(-c2nnn[nH]2)coc2ccc(CO)cc12 | 0.34 mg/kg | –
16 | C=Cc1ccc2occ(-c3nnn[nH]3)c(=O)c2c1 | 0.49 mg/kg | –
17 | O=C([O-])c1cc(=O)c2c(OCC(O)COc3cccc4oc(C(=O)[O-])cc(=O)c34)cccc2o1.[Na+].[Na+] [CROMOLYN SODIUM] | 1.33 mg/kg | > 100 mg/kg
